Measured values: ChEMBL document CHEMBL1155806, “Inorganic polyhedral metallacarborane inhibitors of HIV protease: a new approach to overcoming antiviral resistance” (J Med Chem, 2008)

What was measured:
[1] = Ratio of Ki for HIV1 recombinant protease V32I/I47A mutant to Ki for wild-type HIV1 BH10 protease; set-up: species or system Human immunodeficiency virus 1
[2] = Ratio of Ki for HIV1 recombinant protease L10I/I15V/E35D/N37S/R41K/I62V/L63P/A71V/G73S/L90M mutant to Ki for wild-type HIV1 BH10 protease; set-up: species or system Human immunodeficiency virus 1
[3] = Ratio of Ki for HIV1 recombinant protease L10I/L24I/L33F/M46L/[…]/L63P/A71V/V82A/I84V mutant to Ki for wild-type HIV1 BH10 protease expressed in Escherichia coli; set-up: species or system Human immunodeficiency virus 1
[4] = target: Human immunodeficiency virus type 1 protease (Human immunodeficiency virus 1, UniProt Q72874, A71V/E35D/F53L/H69K/I54V/I84V/I93L/K20R/L10F/L19I/L33F/L63P/L89M/L90M/M36I/R41K/T74P); assay: Inhibition of HIV1 recombinant protease L10F/L19I/K20R/L33F/E35D/M36I/R41K/F53L/I54V/L63P/H69K/A71V/T74P/I84V/L89M/L90M/I93L mutant expressed in Escherichia coli by spectrophotometric assay
Summary of the method: (§1)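 Recombinant PR refolded from inclusion bodies and purified. 8-10 pmol enzyme in 1 mL 0.1 M sodium acetate pH 4.7, 0.3 M NaCl, 4 mM EDTA. Ki obtained by fitting the Williams–Morrison competitive inhibition equation.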

[5] = target: Human immunodeficiency virus type 1 protease (Human immunodeficiency virus 1, UniProt Q72874, A71V/I54V/I84V/L10I/L24I/L33F/L63P/M46L/V82A); assay: Inhibition of HIV1 recombinant protease L10I/L24I/L33F/M46L/I54V/L63P/A71V/V82A/I84V mutant expressed in Escherichia coli by spectrophotometric assay; summary of the method: as §1
[6] = Ratio of Ki for HIV1 recombinant protease A71V/V82T/I84V mutant to Ki for wild-type HIV1 BH10 protease; set-up: species or system Human immunodeficiency virus 1
[7] = target: Human immunodeficiency virus type 1 protease (Human immunodeficiency virus 1, UniProt Q72874, A71V/I84V/M46I/V82T); assay: Inhibition of HIV1 recombinant protease M46I/A71V/V82T/I84V mutant expressed in Escherichia coli by spectrophotometric assay; summary of the method: as §1
[8] = target: Human immunodeficiency virus type 1 protease (Human immunodeficiency virus 1, UniProt Q72874, D30N/N88D); assay: Inhibition of HIV1 recombinant protease D30N/N88D mutant expressed in Escherichia coli by spectrophotometric assay; summary of the method: as §1
Protease = Protease (Human immunodeficiency virus 1, UniProt Q9YQ12); assay: Inhibition of wild-type HIV1 BH10 protease expressed in Escherichia coli by spectrophotometric assay; summary of the method: as §1
[9] = target: Human immunodeficiency virus type 1 protease (Human immunodeficiency virus 1, UniProt Q72874, A71V/I84V/V82T); assay: Inhibition of HIV1 recombinant protease A71V/V82T/I84V mutant expressed in Escherichia coli by spectrophotometric assay; summary of the method: as §1
[10] = target: Human immunodeficiency virus type 1 protease (Human immunodeficiency virus 1, UniProt Q72874, I47A/V32I); assay: Inhibition of HIV1 recombinant protease V32I/I47A mutant expressed in Escherichia coli by spectrophotometric assay; summary of the method: as §1
[11] = target: Human immunodeficiency virus type 1 protease (Human immunodeficiency virus 1, UniProt Q72874, A71V/E35D/G73S/I15V/I62V/L10I/L63P/L90M/N37S/R41K); assay: Inhibition of HIV1 recombinant protease L10I/I15V/E35D/N37S/R41K/I62V/L63P/A71V/G73S/L90M mutant expressed in Escherichia coli by spectrophotometric assay
[12] = Ratio of Ki for HIV1 recombinant protease L10F/L19I/K20R/L33F/E35D/M36I/R41K/F53L/I54V/L63P/H69K/A71V/T74P/I84V/L89M/L90M/I93L mutant to Ki for wild-type HIV1 BH10 protease; set-up: species or system Human immunodeficiency virus 1
[13] = Ratio of Ki for HIV1 recombinant protease M46I/A71V/V82T/I84V mutant to Ki for wild-type HIV1 BH10 protease; set-up: species or system Human immunodeficiency virus 1
[14] = Ratio of Ki for HIV1 recombinant protease D30N/N88D mutant to Ki for wild-type HIV1 BH10 protease; set-up: species or system Human immunodeficiency virus 1

Row | SMILES | Ki ratio [1] | Ki ratio [2] | Ki ratio [3] | Ki [4] [nM] | Ki [5] [nM] | Ki ratio [6] | Ki [7] [nM] | Ki [8] [nM] | Ki (Protease) [nM] | Ki [9] [nM] | Ki [10] [nM] | Ki [11] [nM] | Ki ratio [12] | Ki ratio [13] | Ki ratio [14]
1 | COC(=O)N[C@H](C(=O)N[C@@H](Cc1ccccc1)[C@@H](O)CN(Cc1ccc(-c2ccccn2)cc1)NC(=O)[C@@H](NC(=O)OC)C(C)(C)C)C(C)(C)C [ATAZANAVIR] | 7.1 | 3.2 | 50 | 0.054 | 1.2 | 9.4 | 0.76 | 0.055 | 0.024 | 0.23 | 0.17 | 0.076 | 2.3 | 32 | 2.3
2 | Cc1c(O)cccc1C(=O)N[C@@H](CSc1ccccc1)[C@H](O)CN1C[C@H]2CCCC[C@H]2C[C@H]1C(=O)NC(C)(C)C | – | – | – | – | – | – | – | – | 0.07 | – | – | – | – | – | –
3 | CC(C)CN(C[C@@H](O)[C@H](Cc1ccccc1)NC(=O)O[C@H]1CCOC1)S(=O)(=O)c1ccc(N)cc1 | – | – | – | – | 4.1 | – | – | – | […] | – | – | – | – | – | –
